# LANA-H2B inh – blocks KSHV LANA binding to histone H2A/H2B. cell-free LANA-H2A/H2B peptide, fluorescence polarization. inhibition, % (test concentration not listed). Q9QR71. 320,000 tested, 0.6% active; in the data active = inhibition mostly above about 10%, no sharp cut-off; inactive = mostly below about 6.7%
# Bfl-1 A1 inh – inhibitors of the anti-apoptotic protein A1, read as caspase activation; MEF A1-2A-BIM cells, Caspase-Glo 3/7 luminescence, 3 h; percent of clofoctol response, vehicle zero; caspase activation, % (no concentration beside the values); 330,000 tested, 0.066% active; AID 2462;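 active = over half of replicate activation scores above 10%, or exactly half above 10 with the replicate mean above 10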
# HKDC1 inhibitor – HKDC1 (human) hexokinase inhibition. AID 493160. recombinant HKDC1, G6PDH/diaphorase resazurin coupled fluorescence. inhibition, % at 20 µM. 340,000 tested, 0.16% active;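 active = inhibition above about 35% when tested at 20 µM, limit read from the data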;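 also: plate controls were DMSO wells with enzyme for no effect and DMSO wells lacking enzyme for full effect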
#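 Assay system: recombinant HKDC1 hexokinase; detection: coupled resazurin fluorescence, excitation 525 nm, emission 613 nm; benchmarks: DMSO-plus-enzyme-mix negative control, buffer-substituted positive control; compound dosing: single 20 µM dose; schedule: 90 min at room temperature in dark; also added: glucose plus 1 mM ATP as hexokinase substrates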
# ATG4B inhibitor – inhibitors of human ATG4B cysteine protease | inhibition, % at 8.33 µM | ATG4B cleavage of LC3-PLA2, NBD-HPC fluorescence, 1 h | Q9Y4P1 | 340,000 tested, 0.51% active; in the data active = inhibition above about 40%
# Target sequence (Q9Y4P1 whole entry, looked up): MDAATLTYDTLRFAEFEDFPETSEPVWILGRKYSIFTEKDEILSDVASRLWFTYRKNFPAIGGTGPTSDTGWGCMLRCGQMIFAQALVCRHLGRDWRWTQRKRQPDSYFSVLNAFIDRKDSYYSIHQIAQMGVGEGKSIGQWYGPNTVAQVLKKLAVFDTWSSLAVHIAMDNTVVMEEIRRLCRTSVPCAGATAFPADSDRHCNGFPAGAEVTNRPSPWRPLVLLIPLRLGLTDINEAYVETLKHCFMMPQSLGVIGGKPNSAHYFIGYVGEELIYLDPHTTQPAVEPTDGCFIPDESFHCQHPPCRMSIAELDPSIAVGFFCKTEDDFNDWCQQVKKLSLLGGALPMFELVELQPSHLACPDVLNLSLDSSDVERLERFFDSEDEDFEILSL
# AI-2 QS modul – modulators of Vibrio harveyi AI-2 quorum sensing system. Vibrio harveyi JMH597 AI-2 luminescence/OD600 ratio, 9 h; stronger effect = lower value; strain lacks LuxN and CqsS sensors; 0 = neutral-control median. activity change, % at 7.5 µM. 300,000 tested, 0.4% active. AID 2094; in the data active = activity change below about -75%, passing the limit was not always enough;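 also: luminescence divided by OD600 gain over 9 h not by final OD600 alone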
# HDAC3 inhib – inhibitors of human histone deacetylase 3 | recombinant HDAC3, fluorogenic peptide/trypsin coupled, fluorescence | inhibition, % at 8.3 µM | 320,000 tested, 0.15% active; in the data active = inhibition above about 26%, passing the limit was not always enough
# ATG4B conf – ATG4B (human) inhibition, single-dose confirmed | shares compounds with ATG4B inhibitor | ATG4B protease fluorescent substrate cleavage assay | 320 tested, 92% active | AID 504757 | inhibition, % at 8.33 µM; in the data active = inhibition above about 39%
# PLA2 counter – counter-screen for ATG4B inhibitors: human phospholipase A2 | shares compounds with ATG4B inhibitor | inhibition, % at 8.33 µM | AID 588402 | 1,600 tested, 66% active | purified PLA2, NBD-C6-HPC fluorescence, 45 min; in the data active = inhibition above about 50%
# Target sequence (P04054 whole entry, looked up): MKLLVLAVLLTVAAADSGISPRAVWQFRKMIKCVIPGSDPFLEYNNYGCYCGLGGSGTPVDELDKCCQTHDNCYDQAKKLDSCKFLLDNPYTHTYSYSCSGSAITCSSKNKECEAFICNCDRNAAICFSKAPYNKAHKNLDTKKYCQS
# The depositor's hits bear a star; nt = no result shown. Hits are enriched below; roughly 1.8% of the tested compounds scored in any of these assays.
SMILES,LANA-H2B inh,Bfl-1 A1 inh,HKDC1 inhibitor,ATG4B inhibitor,AI-2 QS modul,HDAC3 inhib,PLA2 counter,others
CC1CCCCC1NC(=O)c1c(O)nc2ccccn2c1=O (stereo not given),-3,0,0,2,28,-11,nt,
Oc1ccc(C2C(c3ccccc3)=NN=C(c3ccccc3F)N2O)c(O)c1 (stereo not given),-3,0,-3,63*,11,-4,84*,
Cc1ccccc1OCC(=O)Nc1cc(S(=O)(=O)N2CCCCC2)ccc1N1CCN(C)CC1,7,0,3,46*,10,3,50*,
CCCn1c(C)cc(/C=C(\C#N)C(=O)OCC(=O)N(CC)c2c(N)n(Cc3ccccc3)c(=O)[nH]c2=O)c1C,nt,nt,-1,-11,nt,nt,nt,
CCOC(=O)C1CCCN(c2nc3c(C)cccn3c(=O)c2/C=C(\C#N)C(=O)NCc2ccco2)C1 (stereo not given),1,0,1,10,16,1,nt,
C[C@H](CO)N1C[C@H](C)[C@@H](CN(C)C(=O)Nc2ccc(C(F)(F)F)cc2)Oc2c(NC(=O)NC3CCCCC3)cccc2C1=O,-3,0,-1,-19,nt,17,nt,
CC1(C)C(/C=C/C=C/C=C/C=C2\N(CCCCS(=O)(=O)O)c3ccc4ccccc4c3C2(C)C)=[N+](CCCCS(=O)(=O)[O-])c2ccc3ccccc3c21,10,-2,28,90*,nt,0,95*,
CC(C)C[C@@H](CO)NS(=O)(=O)c1cc(Cl)ccc1F,nt,nt,-2,nt,nt,nt,nt,
CN1C(=O)C(N=Nc2ccccc2C(=O)O)N(C)C1=S (stereo not given),-10,-7,10,41*,-38,13,40,ATG4B conf=70*
Cc1cc(C(=O)CSc2nnnn2C)c(C)n1-c1ccc2c(c1)OCCO2,0,-1,6,-15,12,1,nt,
Cn1cccc1-c1nc2ccccc2n1Cc1ccccc1,-8,0,-3,43*,-10,6,56*,
COc1ccccc1/C=C/C(=O)NCCC1=CCCCC1,2,0,-6,11,17,15,nt,
CN(C)S(=O)(=O)c1cccc(COC(=O)CNC(=O)c2ccc(Br)o2)c1,nt,nt,-2,1,nt,nt,nt,
CC(=O)Nc1ccc2ccccc2c1,1,0,4,-18,32,-3,nt,
O=C(CCc1ccccc1)Nc1ccc2c(c1)OCO2,0,-1,-2,-2,-69,2,nt,
Cc1ccc(S(=O)(=O)/N=C2\C=C(Nc3ccc(O)cc3)C(=O)c3ccccc32)cc1,-4,3,34,17,nt,-5,nt,
C=CCn1c(SCC(=O)Nc2cc(C)on2)nnc1C1COc2ccccc2O1 (stereo not given),-6,1,-3,-8,26,-3,nt,
O=C(c1ccccc1)c1cnc(Nc2ccccc2Cl)s1,3,-3,-2,44*,-8,0,46,ATG4B conf=65*
O=C(NC1CCSc2ccccc21)c1cccc(OC(F)F)c1 (stereo not given),2,0,1,7,18,-5,nt,
O=C(O)c1cc(-c2ccccc2)n(-c2ccc(Cl)cc2)n1,2,0,-7,-3,15,-7,nt,
Cc1cccn2c(=O)c(/C=C(\C#N)C(=O)NCc3ccco3)c(N3CCCC(C)C3)nc12 (stereo not given),3,0,-5,51*,24,4,68*,
O=C(Nc1ccc(Cl)cc1)NC1CCCc2ccccc21 (stereo not given),1,0,-6,68*,6,0,66*,
COc1ccc(CNC(=O)COC(=O)c2ccc(OCc3c(C)noc3C)cc2)cc1OC,6,0,-7,-5,-4,-24,nt,
O=c1c2ccccc2nc(-c2ccoc2)n1CCc1ccccc1,8,1,-1,42*,12,4,36,ATG4B conf=65*
S=C(NCc1ccccc1)NC1CCSc2ccccc21 (stereo not given),4,0,1,64*,31,0,69*,
SMILES,LANA-H2B inh,Bfl-1 A1 inh,HKDC1 inhibitor,ATG4B inhibitor,AI-2 QS modul,HDAC3 inhib,PLA2 counter,others
COc1ccc2[nH]c3c(c2c1)CCN1C(=O)C(CC(=O)NCc2cccc(C(F)(F)F)c2)C[C@H](C(=O)N(C(C)C)C(C)C)[C@@]31C (stereo not given in full),nt,nt,5,5,nt,nt,nt,
Cc1ccsc1/C=C/C1=Cc2c(sc(NC(=O)CSc3n[nH]c(N)n3)c2C#N)C(C)(C)C1,15,-1,3,66*,24,0,52*,
O=C(OCc1cc(Cl)ccc1OC(F)F)c1cncc(Br)c1,2,1,-1,52*,51,5,54*,
O=c1[nH]c(NNC(=S)NCc2ccccc2)nc2c1C1(CCCCC1)Cc1ccccc1-2,-3,1,-3,72*,12,12,79*,
Cc1ccc(S(=O)(=O)/C(C#N)=C/c2c(N3CC(C)OC(C)C3)nc3c(C)cccn3c2=O)cc1 (stereo not given),0,0,0,44*,10,11,51*,
O=C(CSc1nnc(CCc2ccccc2)n1-c1ccc(Cl)cc1)c1ccccc1,-7,0,0,58*,27,14,61*,
COc1cc(CCc2ccccc2)c(C(=O)O)c(O)c1CC=C(C)C,nt,nt,9,75*,nt,nt,86*,
CN(C)S(=O)(=O)c1cccc(C(=O)Nc2cc(S(=O)(=O)N3CCOCC3)ccc2N2CCCC2)c1,nt,nt,-11,-17,nt,nt,nt,
CCc1nc(N2CCCCC2C)c2oc3ccccc3c2n1 (stereo not given),-5,0,7,45*,16,9,56*,
CCN(C[C@H]1N[C@@](Cc2ccccc2)(C(=O)OC)[C@H]2C(=O)N(C)C(=O)[C@@H]12)C(=O)Nc1ccc(Cl)cc1,2,0,-1,-4,nt,-6,nt,
Cc1ccc2nc3c(c(Nc4ccc5c(c4)OCCO5)c2c1)CCC3,3,-1,-3,42*,22,-4,37,ATG4B conf=65*
Cc1ccc(S(=O)(=O)N2CCOCC2)cc1NC(=O)Cn1c(=O)ccn(Cc2ccccc2)c1=O,nt,nt,-7,-17,nt,nt,nt,
Cc1cc(NCc2ccc(F)cc2)nc2cc(Cl)ccc12,-3,1,3,51*,-15,-3,74*,
